Screens from PubChem BioAssay.
Most compounds without a hit are left out; they make up all but 6.4% or so of the library.
GRIN3A LBD mod: binders of NR3A ligand-binding domain, primary screen, biophysical, differential scanning fluorimetry, uHTS; Glutamate receptor ionotropic, NMDA 3A (GRIN3A) ligand-binding domain; actives 2.5% (n = 340,000); NR3A LBD differential scanning fluorimetry, Tm shift; 0% = protein alone, 100% = glycine-bound protein; AID 1259313, 2017; Tm shift relative to glycine control, % at 25 µM;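 active = melting temperature shift of at least 10% of the positive control shift, at one fixed dose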
EBV gp42 inh: Epstein-Barr virus gp42 inhibitors, primary screen, biochemical, uHTS, fluorescence polarization. Fluorescence polarization binding assay, mP read-out. AID 1085, 2008. actives 0.42% (n = 220,000). inhibition, % (tested at 21.74 µM); in the data active = inhibition above about 50%
Target sequence (Q1HVG2 whole entry, looked up): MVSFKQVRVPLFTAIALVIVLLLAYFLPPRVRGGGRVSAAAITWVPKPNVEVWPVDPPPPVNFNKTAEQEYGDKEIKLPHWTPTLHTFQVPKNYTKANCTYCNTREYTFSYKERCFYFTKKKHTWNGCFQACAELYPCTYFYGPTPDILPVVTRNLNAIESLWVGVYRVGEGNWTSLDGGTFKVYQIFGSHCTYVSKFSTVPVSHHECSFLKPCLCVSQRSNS
WT yeast gro inh: growth inhibition of WT strain, primary screen, mitochondrial fusion inhibitor project, WT and mutant strains, chemical genetic; AID 1362, 2008; mitochondrial fusion phenotypic screen; actives 2.1% (n = 190,000); inhibition, % at 10 µM; in the data active = inhibition above about 58%; tested in S. cerevisiae
Tb MetRS inh: T. brucei MetRS inhibitors, primary screen, biochemical, luminescence; actives 0.4% (n = 360,000); purified T. brucei MetRS, ATP depletion, Kinase-Glo luminescence; inhibition, % at 11.9 µM; methionyl-tRNA synthetase (Trypanosoma brucei brucei);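 active = inhibition above a per-plate cutoff of the control wells' mean inhibition plus 3 SD, cut at about 5.5% in these data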
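Measured by: Kinase-Glo luciferase luminescence reporting remaining unconsumed ATP. Material: purified T. brucei MetRS enzyme. Doses: 11.9 µM compound single dose, 0.9% DMSO. Medium: HEPES buffer containing pyrophosphatase, BSA, spermine, DTT. Times: 15 min preincubation, 2 h reaction, all 25 °C. Reagent: methionine, ATP and bulk E. coli tRNA.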
MPTP inh: mitochondrial permeability transition pore inhibitors, primary screen, biochemical, isolated mouse mitochondria, absorbance | Ca2+ swelling absorbance, 30 min | inhibition, % at 10 µM | actives 1.4% (n = 360,000) | AID 602449, 2012;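 active = inhibition of 50% or more, scaled per plate between neutral and stimulator controls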
CHOP inh: inhibitors of CHOP promoter induction, primary screen, cell-based, unfolded protein response, luciferase reporter. CHO-K1 CHOP-promoter luciferase, tunicamycin-induced, 15-18 h. inhibition, % at 10 µM. actives 3.8% (n = 220,000). AID 2732, 2010;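 active = compounds that reduced the stress-induced luciferase reporter signal by more than about 70% of percent inhibition, limit read from the data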
Large screens that a line does not name were inactive.

CCOc1ccc(CCNC(=O)COC(=O)c2ccc(C)s2)cc1OCC	none (no result: EBV gp42 inh, WT yeast gro inh, CHOP inh)
Nc1c(-c2ccc(Cl)cc2)cnn1-c1cccc([N+](=O)[O-])c1	CHOP inh 78
Cc1cc2ccccc2nc1SCC(=O)N1c2ccccc2CC1C (stereo not drawn)	none
CCOC(=O)c1c(N)sc(C(O)(C(F)(F)F)C(F)(F)F)c1-c1ccc(F)cc1	CHOP inh 78
O=C(N/N=C/c1cccc2ccccc12)c1cc2ccccc2o1	GRIN3A LBD mod 17.8 (no result: EBV gp42 inh, WT yeast gro inh, CHOP inh)
O=C(C1CCCO1)N1CCN(c2ccccn2)CC1 (stereo not drawn)	none
COc1ccc(NC(=O)Cc2ccc(Cl)c(Cl)c2)cn1	none
CC(C)(O)c1[nH]c2ccc(C#N)cc2c1C(C)(C)O	none (no result: EBV gp42 inh, WT yeast gro inh, Tb MetRS inh, MPTP inh, CHOP inh)
COc1ccc(NC(=O)c2cc3c(=O)n4ccccc4nc3n2C)cc1OC	CHOP inh 78
COCCn1c(SCC(=O)Nc2ccc(N3CCOCC3)cc2)nc2ccccc21	none
O=C(CN(C(=O)CCC(=O)Nc1nccs1)c1ccccc1F)NCC1CCCO1 (stereo not drawn)	CHOP inh 73
CN1C(=O)N(c2ccc(Cl)cc2)C(C)(O)CC1(C)C (stereo not drawn)	none (no result: EBV gp42 inh, WT yeast gro inh, CHOP inh)
COCCCn1c(=NC(=O)c2ccccc2)c(C#N)cc2c(=O)n3cccc(C)c3nc21	EBV gp42 inh 52 (no result: WT yeast gro inh)
COc1cc(Nc2nc(-c3ccccc3)c3cc(C)ccc3n2)cc(OC)c1OC	WT yeast gro inh 73
COc1ccc(-c2cc(C(F)(F)F)nc(NCc3ccco3)n2)cc1OC	CHOP inh 75
O=C(COC(=O)CNC(=O)c1ccccc1F)Nc1ccc2c(c1)OCO2	none (no result: EBV gp42 inh, WT yeast gro inh, CHOP inh)
Cc1cc(S(=O)(=O)Nc2ccc(C(=O)NCC3(N4CCCCC4)CCCCC3)cc2)ccc1F	none (no result: EBV gp42 inh, WT yeast gro inh, CHOP inh)
O=C(Nc1cccc(S(=O)(=O)N2CCOCC2)c1)c1ccccn1	none (no result: WT yeast gro inh)
O=C(Nc1ccc(N2CCCC2)cc1)C(Cl)c1ccccc1 (stereo not drawn)	CHOP inh 77.8
COc1cc(NC(=O)CSc2nnnn2Cc2ccc3c(c2)OCO3)cc(OC)c1	none
Cc1c(OC(C)C(=O)NCc2ccccn2)ccc2c3c(c(=O)oc12)CCC3 (stereo not drawn)	none (no result: EBV gp42 inh, WT yeast gro inh, CHOP inh)
Cc1cc(C)cc(-n2nnc(C(=O)NCc3ccc(Cl)cc3)c2N)c1	GRIN3A LBD mod 32.1
COc1c(Br)cc(Br)cc1/C=N/NC(=O)c1cccnc1	none (no result: EBV gp42 inh, WT yeast gro inh, CHOP inh)
CCOc1cc(/C=N/Nc2cc(C)nc(-n3nc(C)cc3C)n2)ccc1O	none (no result: WT yeast gro inh)
O=C(CNC(=S)N(Cc1ccccc1)Cc1ccccc1F)NCCc1ccc(Cl)cc1	WT yeast gro inh 75.4
CC(=O)c1ccc(OCCCC(=O)Nc2ccc(S(=O)(=O)N3CCOCC3)cc2)cc1	GRIN3A LBD mod 22 (no result: EBV gp42 inh, WT yeast gro inh, CHOP inh)
COc1ccc(C)cc1Nc1n[n+](-c2ccccc2)c(-c2ccc(OC)c(OC)c2OC)s1	none (no result: EBV gp42 inh, WT yeast gro inh, CHOP inh)
COc1ccccc1NCC(=O)N1CCN(S(=O)(=O)c2ccccc2)CC1	none (no result: EBV gp42 inh, WT yeast gro inh, CHOP inh)
O=C(OC(c1ccccc1)c1nccc2ccccc12)c1cccc([N+](=O)[O-])c1 (stereo not drawn)	WT yeast gro inh 67
CCc1cccc(NC(=O)c2ccc(NS(=O)(=O)c3c(C)noc3C)cc2)c1	GRIN3A LBD mod 29
OCCNc1ncnc2c1nnn2Cc1ccccc1Cl	none (no result: GRIN3A LBD mod, EBV gp42 inh, WT yeast gro inh, CHOP inh)
CCCc1c(C(=O)N/N=C/c2cccc3ccccc23)nnn1-c1nonc1N	GRIN3A LBD mod 40 (no result: EBV gp42 inh, WT yeast gro inh, CHOP inh)
CC(C)CNS(=O)(=O)c1ccc(Br)cc1N1CCC[C@@H]1CO	none (no result: EBV gp42 inh, WT yeast gro inh, CHOP inh)
COc1ccc(C#Cc2ccc3c(c2)c(=O)c2ccccc2n3C)cc1	GRIN3A LBD mod 12.1 (no result: EBV gp42 inh, WT yeast gro inh, CHOP inh)
CCc1ccc(NC(=O)N(C2CCC(C)CC2)C2CCN(C(C)=O)CC2)cc1 (stereo not drawn)	none
CCOc1cccc(-c2nc(C(N)=O)c3[nH]c(=O)n(-c4cccc(Cl)c4)c3n2)c1O	CHOP inh 94.6
S=C(NCCc1cccc(Cl)c1)NC1CCCCC1	GRIN3A LBD mod 12 (no result: EBV gp42 inh, WT yeast gro inh, CHOP inh)
CCCCOc1ccc(C(=O)N/N=C/c2cn[nH]c2-c2ccc(OC)c(OC)c2)cc1	none
COc1cc(C2c3cc4c(cc3OC(N3CCOCC3)C2C)OCO4)cc(OC)c1OC(C)=O (stereo not drawn)	none (no result: EBV gp42 inh, WT yeast gro inh, CHOP inh)
Cc1cc(Nc2ccccc2)c2c([N+](=O)[O-])ccc(C)c2n1	WT yeast gro inh 70.9
O=C(CN1C(=O)CSc2ccccc21)NCCC1=CCCCC1	none
O=S(=O)(c1ccc2ccccc2c1)N1CCN(C(=S)Nc2ccccc2F)CC1	none (no result: WT yeast gro inh)
O=C(OC1CCN(c2ncc(C(F)(F)F)cc2Cl)CC1)c1ccccc1	WT yeast gro inh 64.4
Cc1ccc(S(=O)(=O)N[C@H](C(=O)Oc2ccc3c(C(F)(F)F)cc(=O)oc3c2)c2ccccc2)cc1	CHOP inh 75
CC(C)Cc1nc(N2CCN(C(=O)c3ccccc3)CC2)c(C#N)c2c1CCC2	WT yeast gro inh 73, CHOP inh 80
CCc1ccc(-c2csc(-c3c[nH]c4ccccc34)n2)cc1	GRIN3A LBD mod 39, CHOP inh 86
O=C(OCCN1C(=O)c2cccc3c(N4CCOCC4)ccc(c23)C1=O)c1ccc(Cl)cc1Cl	GRIN3A LBD mod 11, EBV gp42 inh 144
Cc1cc(Cl)ccc1NC(=S)N1CCN(Cc2ccc3c(c2)OCO3)CC1	none
N=c1ccn(Cc2ccc(F)cc2)cc1	none (no result: WT yeast gro inh)
Cc1ccccc1OCC(O)Cn1c(NCCN(C)C)nc2c1c(=O)n(C)c(=O)n2C (stereo not drawn)	none (no result: GRIN3A LBD mod)
O=C(N/N=C\c1ccc([N+](=O)[O-])s1)c1cncc(Br)c1	CHOP inh 95.2
Cc1cccc(-c2csc(N)c2C(=O)OC(C)C)c1	CHOP inh 74
N#Cc1c(C(F)(F)F)cc(-c2ccccc2)nc1SCc1nc(N)nc(N2CCOCC2)n1	GRIN3A LBD mod 16
Cc1ccc(NC(=O)Cn2nnc(C(=O)NCc3ccc(Cl)cc3)c2N)cc1F	GRIN3A LBD mod 13 (no result: EBV gp42 inh, WT yeast gro inh, CHOP inh)
Cc1ccc(-c2cc3nc(-c4ccccc4)cc(N)n3n2)cc1	GRIN3A LBD mod 13.0, CHOP inh 77.7
O=C1NC(=S)N/C1=C\c1ccccc1OCc1ccc(C(=O)O)cc1	none (no result: WT yeast gro inh)
CN1C(=O)c2ccccc2Sc2ccc(NC(=O)N3CCCC3)cc21	WT yeast gro inh 79
COc1ccc(C2NC(=S)NC(C)=C2C(=O)N2CCOCC2)cc1 (stereo not drawn)	none
CCCc1cc(-c2[nH]ncc2-c2ccc(C(=O)OCC)o2)c(O)cc1O	none
CCc1ccc(/C=N/NC(=O)c2cc(-c3cccc([N+](=O)[O-])c3)n[nH]2)cc1	none (no result: WT yeast gro inh)
COc1ccc(NC(=O)CCC(=O)c2cccs2)cc1Cl	none (no result: EBV gp42 inh, WT yeast gro inh, CHOP inh)
CC(C)NC(=O)NC(=O)COc1cccc2c1OC(C)(C)C2	none
